For 37 variants, yeast fitness results are on record in the RNAGym collection of RNA variant scans (doi:10.1126/science.aae0568).

This sample holds only a part of the variants without activity. Bounds are passed on as bounds.

Sequences and labels used below:
B1: tRNA (parent)
chain: GUUCCGUUGGCGUAAUGGUAACGCGUCUCCCUCCUAAGGAGAAGACUGCGGGUUCGAGUCCCGUACGGAACG

The variants in this series derive from B1. The series can be described thus: yeast fitness relative to wild type (ratio to wild type); higher = fitter; tRNA-Arg(CCU), competitive growth, 37 C, YPD. The method, boiled down: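 Changes in genotype frequencies gave Darwinian fitness relative to wild type. Frequencies were read by 100-nucleotide paired-end sequencing of gene amplicons before and after pooled Saccharomyces cerevisiae strains, carrying tRNA-Arg(CCU) gene variants at the native locus, were competed in YPD at 37°C for 24 hours in six replicates. A genotype was kept only with ≥ 100 starting reads, and estimates < 0.5 were set to 0.5.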
Consider GUUCCGUUGCCGUAAUGGUAUCCCGUCUCCCUCCUAAGGAGAAGACUGCGGGUUCAAGUCACGUGCGGAACG [G10C A21U G23C G56A C61A A65G], for which the yeast fitness was found to be 0.567.

For GUUCCGUUGCCGUAAUGGUAACGCGUGUCGCUCCUAAGGAGAAGACUGCGGGUUCGAAUCCCGUACGGAACG [G10C C27G C30G G58A], the yeast fitness was determined as 0.557.

Turning to GUUCCGUUGCCGUAAUGGUAACGCGUCUCCCUCCUAAGGAGAAGACUGCGGGUUUGAGUCCCGUACGGAACG [G10C C55U], the yeast fitness is at most 0.5.

Regarding GUUCCGUUGCCGUAAUGGUAAAGGGUCUCCCUCCUAAGGAGAAGACUGCGGGUUCGAGUCCCGUACGCAACG [G10C C22A C24G G68C], the yeast fitness was at most 0.5.

As for GUUCCGUUGCCGUAAUGGUAACGCGUCUCCCUCCUAAGGAGACGACUGCGGGUUCGAGUCCCGUACGGAACG [G10C A43C], the yeast fitness turned out to be 0.591.

Consider GUUCCGUUGCAGUAAUGGUAACGCGUCUCCUUCCUUAGGAGAAGACUGCGGGUUCCUGUCCCGUACGGAACG [G10C C11A C31U A36U G56C A57U], for which the yeast fitness was 0.606.

GUUCCGUUGCCGUAAUGGUAAAGCGUCUCCCUCCUAAGGAGAAGACUGCGGGUUCGAGUGUCAUACGGAACG [G10C C22A C60G C61U G63A]: the yeast fitness was at most 0.5.

Consider GUUCCGUUGCCGUAAUGGUAACGCGUCUCGCUCCUAAGGAGAAGAUUGCGGGUUCGAGUCCCGUACGGAACG [G10C C30G C46U], for which the yeast fitness was at most 0.5.

On to GUUCCGUUGCCGUAAUGGUAAGGCGUCUACCUCCUAAGGAGAAGAUUGCGGGUUCGAGUCCCGUCCGGAACG [G10C C22G C29A C46U A65C], for which the yeast fitness stood at 0.538.

As for GUUCCGUUGCGGUAAUGGUAACGCGUCUCCUUCCCAAGGAGAAGACUGCGGGUACGAGUCCCGUACGGAACG [G10C C11G C31U U35C U54A], the yeast fitness was at most 0.5.

For the variant GUUCCGUUGCCGUAAUGGUACCGCGUCUAGCUCCUAAGGCGAAGACUGCGGGUUCGAGUCCCGUACGGAACG [G10C A21C C29A C30G A40C], the yeast fitness is at most 0.5.

Turning to GUUCCGUUGCCGUAAUGGUAACGCGUCUCCCUCCUACGGAGUAGACUGCGGGUUCGAGUCCCGUACGGAACG [G10C A37C A42U], the yeast fitness was at most 0.5.

GUUCCGUUGCGGUAAUGGUAACGCGUCUCCCUCCUAAGGAGAAGACUGCAGGUUCGAGUCCCGUCCGGAACG [G10C C11G G50A A65C]: the yeast fitness was at most 0.5.

Consider GUUCCGUUGCCGUAAUGGUAACGCGUCUCCCUCCUUAGGAGAAGACUGCGGGUUCGAGUCCCGUACGGAACG [G10C A36U], for which the yeast fitness turned out to be 0.539.

In the case of GUUCCGUUGCCGUAAUGGUAACGCGUCUCCGUCCUAAGGAGAAGACUGCGGGUUCGAGUCCCGUACGGAUCG [G10C C31G A70U], the yeast fitness was determined as 0.569.

With GUUCCGUUGCCGUAAUGGUACCGCGUCUCUCUCCUAAGGACAAGACUGCGGGUUCGAGUCCCGUACGGAUCG [G10C A21C C30U G41C A70U], the yeast fitness was at most 0.5.

On to GUUCCGUUGCCGUAAUGGUAACGCGUUUCCCUCCUAAGGUGAAGUCUACGGGUUCGAGUCCCGUACGGAACG [G10C C27U A40U A45U G48A], for which the yeast fitness was at most 0.5.

Consider GUUCCGUUGCGGUAAUGGUAACGCGUCUCCCUCCUAAGGAGAAGACUGCGGGUUCCAGUCCCGUACGAAACG [G10C C11G G56C G68A], for which the yeast fitness was at most 0.5.

Consider GUUCCGUUGCCGUAAUGGUAACGCGUCUCCCUCCUAAGGAGACGAGUGCGGGUUGGAGUCCCGUUCGGAACG [G10C A43C C46G C55G A65U], for which the yeast fitness is 0.547.

With GUUCCGUUGCCGUAAUGGUAACGUGUCUACCUCCUAAGGAGAAGUGAGCAGGUUCGAGUCCCGUACGGAACG [G10C C24U C29A A45U C46G U47A G50A], the yeast fitness came to 0.702.

Take GUUCCGUUGCCGUAAUGGUAACGAGUCUCCCUCCUAAGGAGAACACUGCGGGUUCGAGUCCCGUACGGAACG [G10C C24A G44C]: the yeast fitness is at most 0.5.

Turning to GUUCCGUUGCCGUAAUGGUAACGCGUCUCCCUCCUUAGGAAAAGACUGCGGGUUCGAGUCCCGUAUGGACCG [G10C A36U G41A C66U A70C], the yeast fitness is at most 0.5.

As for GUUCCGUUGCCGUAAUGGUAAAGGGUCUCCCUCCUAAGGAGAAGACUGCGGGAUCGAGUCCCGUACAGAACG [G10C C22A C24G U53A G67A], the yeast fitness is at most 0.5.

As for GUUCCGUUGCCGUAAUGGUAACGCGUCUCCCUCCUCAGGAGAAGACACCGGGUGCGAGUCCCGUCCGGAACG [G10C A36C U47A G48C U54G A65C], the yeast fitness is at most 0.5.

Turning to GUUCCGUUGCCGUAAUGGUAACGCGUCUCCCUCCUAAGGAGACGACUGUGGGUUCGAGUCCCGUACGGUACG [G10C A43C C49U A69U], the yeast fitness is at most 0.5.

GUUCCGUUGCCGUAAUGGUAACGGGUCUCCCUCCUAAGGAGAAGAUUGCGGGUUCGAGUCCCGUACGGUACG [G10C C24G C46U A69U]: the yeast fitness came to 0.569.

Turning to GUUCCGUUGCCGUAAUGGUAACGCGUCUUCUUCCUAAGGAGAAGACUGCGGGUUCGAGUCCCUUACGGAACG [G10C C29U C31U G63U], the yeast fitness is at most 0.5.

Consider GUUCCGUUGCCGUAAUGGUAACGAGUCUCCCUCCUAAGGAGAAGACUGCGGGUUCGAGUCUCGUACGGAACG [G10C C24A C61U], for which the yeast fitness is at most 0.5.

As for GUUCCGUUGCAGUAAUGGUAACGCGUCUCCCUCAUAAGGAGAAGACUGCGAGUUCGAGUCGCGUACGGUACG [G10C C11A C34A G51A C61G A69U], the yeast fitness was at most 0.5.

Regarding GUUCCGUUGCCGUAAUGGUAAAGGGUCUCCCUCCUAAGGAGAAGACUGCCGGUUCGAGUCCCGUCCGGAACG [G10C C22A C24G G50C A65C], the yeast fitness was at most 0.5.

As for GUUCCGUUGCCGUAAUGGUAACGCGUCUCUCUCCUAAAGAGAAGACUGCGGGUUCGAGUCCCGUACGGAACG [G10C C30U G38A], the yeast fitness was 0.531.

As for GUUCCGUUGCCGUAAUGGUAACGCGUCUCCCUCCUAAGGUGAAGACUGCGGGUUCGCGUCCCGUUCGGAACG [G10C A40U A57C A65U], the yeast fitness is at most 0.5.

Turning to GUUCCGUUGCCGUAAUGGUAACGCGUCUCCCUCCUAAGGUGAAGACCGCGGGUUCGAGUCCCGUACGAAACG [G10C A40U U47C G68A], the yeast fitness is at most 0.5.

Regarding GUUCCGUUGCCGUAAUGGUAACGUGUCUCCCUCCUAAGGAGAAGACUGCGGGUUCGAGUCCCGUACGUAACG [G10C C24U G68U], the yeast fitness was at most 0.5.

As to GUUCCGUUGCCGUAAUGGUAACGCGUUUCUCUCCUAAGGAGAAGACUGCGGGAUCGAGUCCCGUACGGCACG [G10C C27U C30U U53A A69C], the yeast fitness was at most 0.5.

Turning to GUUCCGUUGCCGUAAUGGUAACGCGUCUCCCUGCUAAGGAGAAGACUGCGGGUUCGAGUCCCGUACGGAACG [G10C C33G], the yeast fitness came out at 0.558.

Regarding GUUCCGUUGCCGUAAUGGUAACGCGUCUCCCUACUAAGGAGAAGACUGCGGGUUCGAGUCCCGUACGGAACG [G10C C33A], the yeast fitness came out at 0.506.
